Bioassay records (PubChem)
Compounds with a hit are over-represented: about 8.8% of the library has one in this group of screens.
M1 ag: agonists of M1 muscarinic receptor | 3% of 64,000 active | AID 626 | B-score at 10 µM | CHO-M1 cells, Fluo-4 calcium fluorescence, agonist mode; hits give high values;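 active = fluorescence rise, raw or as B-score row- and column-corrected plate score, outside the 99.7% band of its plate's samples, either direction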
RORa activator: activates the human nuclear receptor RORA. CHO-K1 Gal4-RORA LBD luciferase reporter, luminescence; percent increase over mock-subtracted basal signal. activation, % at 10 µM. 1.5% of 65,000 active. AID 560;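 active = activation above the mean of all tested compounds plus 3 SD, cut at about 49% in these data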;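 also: 0% = DMSO-treated RORA cells and 100% = added signal equal to DMSO minus mock-transfected cells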
S1P1 ag pot: S1P1 (human) agonism or agonism potentiation. 0.57% of 56,000 active. AID 449. S1P1 CRE-bla cells, forskolin, beta-lactamase FRET, potentiator mode; S1P1 agonist co-added at EC20, 2 nM; 100% = saturating reference agonist, 0% = basal. activation, % at 9.5 µM;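 active = activation above a cutoff set at the mean activation of all tested compounds plus 3 SD, cut at about 54% in these data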;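 also: forskolin at 4 µM as EC80 and the EC20 agonist is SEW2871; 100% = SEW2871 at its EC100 plus forskolin at EC80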
Target sequence (P21453 whole entry, looked up): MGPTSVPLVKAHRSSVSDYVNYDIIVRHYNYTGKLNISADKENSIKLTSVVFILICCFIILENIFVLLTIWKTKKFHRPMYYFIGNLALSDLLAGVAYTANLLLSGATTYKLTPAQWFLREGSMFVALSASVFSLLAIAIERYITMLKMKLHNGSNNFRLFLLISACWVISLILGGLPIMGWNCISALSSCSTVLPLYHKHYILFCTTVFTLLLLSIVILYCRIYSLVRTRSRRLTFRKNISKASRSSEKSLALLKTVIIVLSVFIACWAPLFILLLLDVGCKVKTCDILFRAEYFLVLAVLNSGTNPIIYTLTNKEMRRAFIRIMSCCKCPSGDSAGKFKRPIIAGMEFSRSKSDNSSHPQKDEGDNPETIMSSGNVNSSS
S1P3 ag: S1P3 (human) receptor agonism | 0.1% of 60,000 active | Q99500 | S1P3 NFAT-BLA reporter cells, FRET ratio; relative to 1 µM S1P, basal subtracted | activation, % at 4.5 µM | AID 373;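 active = activation above the screen-wide mean plus 3 SD, cut at about 4.5% in these data, passing the limit was not always enough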
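material = human S1P3 NFAT-BLA reporter CHO cells | schedule = 4 h compound at 37 °C, 2 h substrate at RT | measured by = fluorescent BLA substrate, ex 405 nm, em 460/535 nm ratio | controls = 1 µM S1P reference | replication = primary once, confirmation triplicate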
M1 antag: antagonists of rat M1 muscarinic receptor | 3.4% of 64,000 active | AID 628 | CHO-M1 cells, Fluo-4 calcium, ACh EC80 antagonist mode; hits give low values | B-score at 10 µM;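 active = calcium fluorescence response, raw or row-and-column corrected B-score, differing from the plate sample mean either way at a set confidence level, mostly lower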
SF1 activator: activates the human nuclear receptor SF-1; CHO-K1 Gal4-SF-1 LBD luciferase reporter; % increase over DMSO SF-1-specific signal; activation, % at 10 µM; 1.9% of 65,000 active;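 active = activation above the mean activation of all tested compounds plus 3 SD, cut at about 50% in these data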
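Test system: CHO-K1 cells co-transfected with Gal4 DBD–human SF-1 LBD, 5xGal4 luciferase reporter. Quantity: 4,000 cells per well. Compound: 10 µM only. Incubation: compound added 1 h post-seeding, 20 h exposure at 37 °C, 5% CO2. Detection: SteadyLite luciferase luminescence. Replication: one test per compound.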
M1 ag confirm: rat M1 muscarinic agonism, confirmation; shares compounds with M1 ag; CHO-M1 cells, Fluo-4 calcium fluorescence, agonist mode; actives lie on both sides; fluorescence change (max-min) at 10 µM; 19% of 1,700 active;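 active = fluorescence change differs from the solvent-only DMSO control mean at a set confidence level in both duplicate runs; inconclusive = differs from solvent-only control mean in just one of two runs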;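 also: an EC20 dose of acetylcholine follows compound addition during the same imaging run; raw fluorescence intensity difference in instrument units with no normalization to controls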
M4 agonist ctr: activates rat M4 receptor in counter-screen for M1 agonists | fluorescence change (max-min) at 10 µM | CHO M4/Gqi5 cells, Fluo-4 calcium fluorescence, agonist mode; actives lie on both sides | shares compounds with M1 ag | 9% of 1,700 active;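 active = fluorescence change differing from the plate's solvent-only control wells at 99.7% confidence in both duplicates, whether higher or lower; inconclusive = differs from solvent controls in only one of two duplicates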
Numbers without * were called inactive; ? = inconclusive; · = no result given; + = active, no number.

SMILES	M1 ag	RORa activator	S1P1 ag pot	S1P3 ag	M1 antag	SF1 activator	M1 ag confirm	M4 agonist ctr
Brc1ccc(-c2nn3c(-c4ccccn4)nnc3s2)o1	0.635	-26.2	1.7	-0.5	-0.685	-23.7	·	·
CC(=O)N1CCN(c2ccc(Nc3ncnc4c3oc3ccccc34)cc2)CC1	8.9*	-14.8	5.2	-1.2	-0.592	16.6	-5.91	?
CCOc1ccccc1-n1nnnc1SCC(=O)NC(=O)NCc1ccco1	3.31*	-7.2	-7.6	-0.8	-0.258	3.6	-6.22	-29.9
CC(C)CC(NS(=O)(=O)c1ccc2c(c1)oc(=O)n2C)C(=O)NCc1cccnc1 (stereo not given)	0.443	-5.1	-7.7	-1.7	0.715	-1.8	·	·
Nc1c(C(=O)NCc2ccc3c(c2)OCO3)c2nc3ccccc3nc2n1CCCN1CCOCC1	-2.57*	27.4	-136.8	7.9*	0.0359	0.1	-8.62	-47.9
CCOC(=O)N1CCN(C(=O)CSc2nc3ccccc3c(=O)n2-c2ccccc2)CC1	3.79*	-2.5	-7.8	-0.8	0.534	2.4	?	?
O=C(Nc1nnc(CCN2CCCCC2)s1)C1CCCCC1	2.66*	-15.0	2.0	0.1	-1.66	-2.3	?	-75.8
CN(CCCC(=O)Nc1ccncc1)S(=O)(=O)c1ccc(Cl)cc1	4.12*	-19.2	35.3	-1.7	-0.209	1.1	5.13	-25.3
COCCCNc1c2c3c(cccc3[nH]c1=O)C(=O)c1ccccc1-2	466*	·	·	·	-13.2*	·	3166*	2818*
CCn1c(-c2ccco2)nc2ccccc21	1.81	6.7	-0.6	-0.2	-0.599	42.4	·	·
CC1=C(SCCC#N)S/C(=C2\SC(C)=C(SCCC#N)S2)S1	0.249	-7.5	19.6	-0.7	-0.197	-3.0	·	·
CC(=O)N1CCc2cc(C(=O)CN3CCN(c4cccc(Cl)c4)CC3)ccc21	5.86*	17.4	12.1	-1.1	-2.97*	-11.6	21.7	15.8
O=C(Nc1c2c(nn1-c1ccc(F)cc1)CS(=O)(=O)C2)C12CC3CC(CC(C3)C1)C2	-0.245	14.6	·	·	0.0618	-10.2	·	·
Cn1c(SCc2nc3ccccc3s2)nnc1-c1cccs1	0.0587	-3.2	3.2	-0.8	0.0101	21.1	·	·
C=CCNC(=O)c1ccc2c(c1)nnn2C	-0.965	-18.2	·	·	-0.242	-1.0	·	·
CCOC(=O)C1CCCN(C(=O)c2cc3nc(-c4cccc(OC)c4)cc(C(F)(F)F)n3n2)C1 (stereo not given)	3.7*	-3.5	·	-0.9	-1.49	-9.5	-14.6	-28.2
CCOC(=O)c1oc2nc3c(cc2c1N)COC(C)(C)C3	·	17.9	5.0	-0.1	·	14.6	·	·
COC(=O)CN(C#N)c1nc(OC)nc(N(C)C)n1	-0.405	5.3	-19.6	-0.6	-0.328	-12.5	·	·
OCCCc1nc2n(n1)C(c1ccccc1)C=C(c1ccccc1)N2 (stereo not given)	12.2*	-15.3	-7.4	0.1	-0.191	-26.3	74.3*	15.6
CN(C)c1nc(SCCOC(=O)COc2ccc(Cl)cc2Cl)nc(N(C)C)n1	1.97*	-23.2	-3.9	-0.6	-1.23	4.0	10.6	?
O=C(Cc1cc(=O)[nH]c(=O)[nH]1)NCCN1CCOCC1	-0.394	-3.5	8.4	-1.6	-0.138	7.5	·	·
c1csc(CCNc2ncnc3sc4c(c23)CCC4)c1	3.92*	-71.7	152.8*	-2.4	-1.34*	-75.9	3.06	-21.1
c1ccc2c(c1)CCCN2Cc1nnc2n1CCCCC2	+	4.0	·	·	0.125	3.0	?	-33.2
Cc1cc(C(=O)Nc2sc3c(c2C#N)CCC(C(C)(C)C)C3)no1 (stereo not given)	-2.03	-6.9	16.1	-0.8	0.41	57.8*	·	·
Cc1nc(NC2=NCN(CCN3CCOCC3)CN2)nc2c(C)cccc12	0.516	16.9	-12.4	1.0	-0.663	-12.2	·	·
SMILES	M1 ag	RORa activator	S1P1 ag pot	S1P3 ag	M1 antag	SF1 activator	M1 ag confirm	M4 agonist ctr
COc1ccc(S(=O)(=O)N2CCCCCC2)cc1C(=O)OCc1c(C)noc1C	0.0497	2.3	10.4	-0.3	-0.54	14.9	·	·
COc1ccccc1NC(=O)Nc1nnc(C(C)C)s1	0.397	44.0	21.2	-3.1	1.55	52.9*	·	·
O=C(C1CCN(S(=O)(=O)c2cccc3nsnc23)CC1)N1CC=C(c2ccccc2)CC1	7.48*	-15.8	17.4	0.4	-1.32	-7.5	-9.85	-32.1
CCCN1CCN(C(=O)Cn2cccc2C(=O)c2ccccc2)CC1	0.105	-14.2	1.5	0.2	-0.112	-6.3	·	·
C=CCNS(=O)(=O)c1ccc2nsnc2c1	0.408	-4.0	-18.9	-0.5	0.83	15.9	·	·
Nc1ccc(C(=O)c2ccccc2C(=O)O)cc1Cl	1.19	2.5	·	0.1	-0.177	11.4	·	·
CCOC(=O)c1ccc2ncc(C(=O)OCC)c(NCc3ccco3)c2c1	0.018	14.6	-9.0	-1.2	-0.756	11.2	·	·
O=C(Nc1cccc(C(F)(F)F)c1)N1CCC(c2nc(-c3ccc(F)cc3)no2)CC1	-1.37	-9.3	58.3*	-0.9	-0.602	-27.8	·	·
CCc1ccc(S(=O)(=O)NCc2cn3ccsc3n2)s1	3.31*	3.2	-30.4	0.4	0.554	-10.3	-0.704	-44.9
COc1ccc(CN2C(=O)NC3(CCCCCC3)C2=O)cc1F	0.0083	-11.3	-7.9	0.9	-0.293	16.2	·	·
CCCN1C2CCCC1CC(NC(=O)c1cc(OC)c(OC)c(OC)c1)C2 (stereo not given)	0.353	-46.5	-4.0	-0.2	-2.57	9.5	·	·
Cc1cccc2cc3c(NC(=O)C(C)C)nn(C)c3nc12	12.2*	-9.7	-2.1	-0.6	-15.4*	-9.0	-16.3	-51.7
O=C(NCC(=O)N(c1ccc2c(c1)OCCO2)C(C(=O)NC1CCCC1)c1ccco1)c1ccco1 (stereo not given)	-0.355	-5.7	6.0	-0.4	-0.0252	-4.7	·	·
O=C1CN(C(=O)COC(=O)c2ccccc2NC(=O)c2ccco2)c2ccccc2N1	3.58*	-24.4	-25.6	0.2	-0.733	6.6	?	?
O=C1c2ccccc2-c2onc3ccc(NCCCn4ccnc4)c1c23	96.6*	11.1	-39.3	0.8	-11.4*	28.2	8.99	272
COC(=O)c1ccc(NC(=O)C2CCCO2)cc1 (stereo not given)	-0.0609	20.2	-7.7	0.2	-0.196	20.2	·	·
CCOC(=O)N1CCN(Cc2nc(N)nc(Nc3ccc(Oc4ccccc4)cc3)n2)CC1	·	9.8	·	-0.4	·	-24.9	·	·
